From ChEMBL document CHEMBL1144067, “Cancer chemopreventive agents (antitumor-promoters) from Ajuga decumbens” (J Nat Prod, 1999)

Tests used:
Raji [1] = test: Inhibition of 12-O-tetradecanoylphorbol-13-acetate induced EBV-early antigen activation in human Raji cells at 500 molar ratio relative to control; format: cell-based; details: human gammaherpesvirus 4
In short: (§1)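 Raji cells in RPMI-1640 treated 48 h at 37 °C with n-butyric acid (4 mmol), TPA (32 pmol = 20 ng/mL) and test agent at 10, 100, 500 or 1000 mol ratio/TPA (0.32–32 nmol). EA-positive cells in smears detected by indirect immunofluorescence; induction expressed relative to TPA positive control (100%), n = 3, ±S.D.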

[2] = Cytotoxicity against human Raji cells assessed as cell viability at 500 molar ratio after 48 hrs; format: cell-based; details: read-out: Activity
In short: (§2)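 Raji cells (EBV genome-carrying, Burkitt's lymphoma-derived) grown in RPMI-1640 and incubated 48 h at 37 °C with 4 mmol n-butyric acid, 32 pmol TPA (20 ng/mL) and test agent at 10–1000 mol ratio/TPA (0.32–32 nmol). Viability given as percentage of Raji cells; n = 3, ±S.D.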

Raji [3] = test: Inhibition of 12-O-tetradecanoylphorbol-13-acetate induced EBV-early antigen activation in human Raji cells at 100 molar ratio relative to control; format: cell-based; details: human gammaherpesvirus 4; in short: as §1
Raji [4] = test: Inhibition of 12-O-tetradecanoylphorbol-13-acetate induced EBV-early antigen activation in human Raji cells at 10 molar ratio relative to control; format: cell-based; details: human gammaherpesvirus 4; in short: as §1
[5] = Cytotoxicity against human Raji cells assessed as cell viability at 100 molar ratio after 48 hrs; format: cell-based; details: read-out: Activity; in short: as §2
Raji [6] = test: Inhibition of 12-O-tetradecanoylphorbol-13-acetate induced EBV-early antigen activation in human Raji cells at 1000 molar ratio relative to control; format: cell-based; details: human gammaherpesvirus 4; in short: as §1
[7] = Cytotoxicity against human Raji cells assessed as cell viability at 1000 molar ratio after 48 hrs; format: cell-based; details: read-out: Activity; in short: as §2
[8] = Cytotoxicity against human Raji cells assessed as cell viability at 10 molar ratio after 48 hrs; format: cell-based; details: read-out: Activity; in short: as §2
Mus musculus [9] = test: Inhibition of DMBA-induced/TPA-promoted carcinogenesis in mouse assessed as number of mouse bearing papillomas at 85 nmol administered twice weekly after 1 week of initiation for 8 weeks; format: functional; parameters: scale not given: the % may be the effect or the level left
In short: (§3)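 Female SPF ICR mice, 6 weeks old, 15 per group, backs shaved; single topical DMBA initiation (100 μg, 390 nmol) in 0.1 mL acetone. From 1 week after, promotion with TPA 1.7 nmol twice weekly, plus 85 nmol test agent. Papilloma incidence and number per mouse monitored weekly for 20 weeks.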

Mus musculus [10] = test: Inhibition of DMBA-induced/TPA-promoted carcinogenesis in mouse assessed as number of mouse bearing papillomas at 85 nmol administered twice weekly after 1 week of initiation for 17 weeks; format: functional; parameters: scale not given: the % may be the effect or the level left; in short: as §3
Mus musculus [11] = test: Inhibition of DMBA-induced/TPA-promoted carcinogenesis in mouse assessed as number of mouse bearing papillomas at 85 nmol administered twice weekly after 1 week of initiation for 10 weeks; format: functional; parameters: scale not given: the % may be the effect or the level left; in short: as §3
Mus musculus [12] = test: Inhibition of DMBA-induced/TPA-promoted carcinogenesis in mouse assessed as number of skin papillomas per mouse at 85 nmol administered twice weekly after 1 week of initiation for 10 weeks; format: functional; in short: as §3
Mus musculus [13] = test: Inhibition of DMBA-induced/TPA-promoted carcinogenesis in mouse assessed as number of skin papillomas per mouse at 85 nmol administered twice weekly after 1 week of initiation for 20 weeks; format: functional; in short: as §3

Compound	EBV-EA induction remaining (% of TPA control) (Raji [1])	viability at 48 h, 500 molar ratio [2]	EBV-EA induction remaining (% of TPA control) (Raji [3])	EBV-EA activation relative to TPA control (Raji [4])	viability at 48 h, 100 molar ratio [5]	EBV-EA induction remaining (% of TPA control) (Raji [6])	viability at 48 h, 1000 molar ratio [7]	viability at 48 h, 10 molar ratio [8]	Activity (Mus musculus [9])	Activity (Mus musculus [10])	Activity (Mus musculus [11])	Activity (Mus musculus [12])	Activity (Mus musculus [13])
CC1(C)C[C@H](O)C[C@@]2(C)OC(=O)C=C12 [LOLIOLIDE]	26.8%	> 80%	59.6%	88%	> 80%	5.1%	60%	> 80%	–	–	–	–	–
C[C@@H]1C(=O)O[C@H](C)[C@H]1CC(=O)[C@](C)(O)[C@H]1CC[C@@]2(O)C3=CC(=O)[C@@H]4C[C@@H](O)[C@@H](O)C[C@]4(C)[C@H]3CC[C@]12C	61.9%	> 80%	84.5%	100%	> 80%	20.9%	60%	> 80%	–	–	–	–	–
C[C@@H]1C(=O)O[C@H](C)[C@H]1C[C@@H](O)[C@](C)(O)[C@H]1CC[C@@]2(O)C3=CC(=O)[C@@H]4C[C@@H](O)[C@@H](O)C[C@]4(C)[C@H]3CC[C@]12C [CYASTERONE]	36.2%	> 80%	75.2%	94.6%	> 80%	0%	70%	> 80%	43%	80%	60%	2.5	7
C/C=C(/C)C(=O)O[C@@H]1CC[C@]2(CO2)[C@]2(COC(C)=O)[C@@H](OC(C)=O)C[C@@H](C)[C@](C)(C[C@H](O)C3=CC(=O)OC3)[C@@H]12	55.8%	> 80%	76.3%	100%	> 80%	0%	50%	> 80%	–	–	–	–	–
CC(C)(O)CC[C@@H](O)[C@@](C)(O)[C@H]1CC[C@@]2(O)C3=CC(=O)[C@@H]4C[C@@H](O)[C@@H](O)C[C@]4(C)[C@H]3CC[C@]12C	73.7%	> 80%	90.1%	100%	> 80%	0%	70%	> 80%	–	–	–	–	–
C=C(C)C(C[C@@H](O)[C@@](C)(O)[C@H]1CC[C@@]2(O)C3=CC(=O)[C@@H]4C[C@@H](O)[C@@H](O)C[C@]4(C)[C@H]3CC[C@]12C)C(C)O (stereo not given in full) [DECUMBESTERONE]	24.7%	> 80%	66%	100%	> 80%	0%	70%	> 80%	–	–	–	–	–
CC(C)(O)CC[C@@H](O)[C@](C)(O)[C@H]1CC[C@@]2(O)C3=CC(=O)[C@]4(O)C[C@@H](O)[C@@H](O)C[C@]4(C)[C@H]3CC[C@]12C [POLYPODINE B]	–	> 80%	–	–	> 80%	–	70%	> 80%	–	–	–	–	–
C/C=C(/C)C(=O)O[C@@H](C[C@@]1(C)[C@H](C)C[C@H](OC(C)=O)[C@]2(COC(C)=O)[C@@H]1[C@H](OC(=O)/C(C)=C\C)CC[C@]21CO1)C1=CC(=O)OC1	47.2%	> 80%	71.5%	100%	> 80%	18.4%	70%	> 80%	–	–	–	–	–
